The results in this text go back to ChEMBL document CHEMBL1149681, “OSW-1 analogues: modification of the carbohydrate moiety” (Bioorg Med Chem Lett, 2007).

Holding throughout (type): functional, cell-based
In one experiment the test system is NCI-H460. Nature of the experiment: Antitumor activity against human NCI-H460 cells by methylene blue staining method. An outline of the steps:
(§1)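 Cells grown in RPMI1640 with 10% fetal bovine serum, seeded in 96-well plates and cultured overnight at 37 °C, 5% CO2 before serially diluted samples were added. After 3 days of culture, stained 30 min with 0.05% methylene blue in 10 mM Tris pH 8.5, washed with water, dye extracted with 3% HCl, OD660 read. Independent triplicates; IC50 from means. Cisplatin control included in each assay.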

Another experiment concerns MDA-MB-231. The experiment in a line: Antitumor activity against human MDA-MB-231 cells by methylene blue staining method. The gist of the method: as §1
Another experiment has as its system T47D. The experiment in a line: Antitumor activity against human T47D cells by methylene blue staining method. The gist of the method: as §1
A further experiment has as its system A498. Nature of the experiment: Antitumor activity against human A498 cells by methylene blue staining method. An outline of the steps: as §1
A further experiment relates to PC-3. Nature of the experiment: Antitumor activity against human PC3 cells by methylene blue staining method. The gist of the method: as §1
The subject of a further experiment is DLD-1. The experiment in a line: Antitumor activity against human DLD1 cells by methylene blue staining method. The gist of the method: as §1
For another experiment, the system named is HCT-116. The experiment in a line: Antitumor activity against human HCT116 cells by methylene blue staining method. The gist of the method:
as §1

The next experiment relates to UO-31. The experiment in a line: Antitumor activity against human UO31 cells by methylene blue staining method. An outline of the steps: as §1

In the case of `CC(=O)O[C@@H]1[C@@H](O[C@H]2C[C@H]3[C@@H]4CCc5cc(O)ccc5[C@H]4CC[C@]3(C)[C@@]2(O)[C@H](C)C(=O)CCC(C)C)OC[C@@H](O)[C@H]1O[C@@H]1OC[C@@H](O)[C@H](O)[C@H]1O`, the IC50 in the experiment with NCI-H460 stood at 9.98 µM; in the experiment on MDA-MB-231, 6.94 µM.
Turning to `COc1ccc(C(=O)O[C@H]2[C@H](O[C@H]3[C@H](OC(C)=O)[C@@H](O[C@H]4C[C@H]5[C@@H]6CCc7cc(O)ccc7[C@H]6CC[C@]5(C)[C@@]4(O)[C@H](C)C(=O)CCC(C)C)OC[C@H]3O)OC[C@@H](O)[C@@H]2O)cc1`, the IC50 in the experiment with T47D worked out at 710 nM; in the experiment with NCI-H460, 0.26 µM; in the experiment on MDA-MB-231, 0.68 µM; in the experiment with A498 it was 430 nM; with PC-3, 1400 nM; with DLD-1, 1180 nM.
As to `COc1ccc(C(=O)O[C@H]2[C@H](O[C@H]3[C@H](OC(C)=O)[C@@H](O[C@H]4C[C@H]5[C@@H]6CCc7cc(O)ccc7[C@H]6CC[C@]5(C)[C@@]4(O)[C@H](C)C(=O)CCC(C)C)OC[C@H]3F)OC[C@@H](O)[C@@H]2O)cc1`, the IC50 in the experiment on T47D was determined as 2810 nM; in the experiment on NCI-H460, 2.59 µM; in the experiment on MDA-MB-231 it was 0.85 µM; with A498 it was 300 nM; with PC-3, 680 nM; in the experiment on DLD-1, 1720 nM. The IC50 in the experiment on HCT-116 was determined as 2900 nM; with UO-31, 56 nM.
`COc1ccc(C(=O)O[C@@H]2CCO[C@H]2O[C@H]2[C@H](OC(C)=O)[C@@H](O[C@H]3C[C@H]4[C@@H]5CCc6cc(O)ccc6[C@H]5CC[C@]4(C)[C@@]3(O)[C@H](C)C(=O)CCC(C)C)OC[C@H]2O)cc1`: the results for the IC50 with NCI-H460 and with MDA-MB-231 were 5.75 µM and 18.2 µM, respectively.
`COc1ccc(C(=O)O[C@H]2[C@H](O[C@@H]3CCO[C@H](O[C@H]4C[C@H]5[C@@H]6CCc7cc(O)ccc7[C@H]6CC[C@]5(C)[C@@]4(O)[C@H](C)C(=O)CCC(C)C)[C@H]3OC(C)=O)OC[C@@H](O)[C@@H]2O)cc1`: the IC50 in the experiment with NCI-H460 was 13.7 µM; in the experiment with MDA-MB-231, 10.9 µM.
For `COc1cccc2c1C(=O)c1c(O)c3c(c(O)c1C2=O)C[C@@](O)(C(=O)CO)C[C@@H]3O[C@H]1C[C@H](N)[C@H](O)[C@H](C)O1` [DOXORUBICIN], the IC50 came out at 27 nM in the experiment with T47D; 0.0037 µM with NCI-H460; 0.1 µM in the experiment on MDA-MB-231; 35 nM in the experiment on A498; 200 nM with PC-3; 100 nM in the experiment on DLD-1. Also, the IC50 in the experiment with HCT-116 turned out to be 37 nM; in the experiment with UO-31, 100 nM.

The term IC50 denotes the concentration that inhibits the measured activity by half. Low values mean inhibition by little substance, high ones a need for much substance.
